Sampled rows, rich in hits. Any-hit rate of the full collection: about 1.9%.
TAG inh: inhibitors of triacylglycerol accumulation, primary screen, cell-based, uHTS, fluorescence, H9c2; H9c2 cells, Nile Red lipid (TAG) fluorescence; cells loaded with 200 µM oleic acid; inhibition, % at 12.5 µM; 230,000 tested, 0.66% active; AID 651582, 2012;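 active = pattern-corrected inhibition of lipid staining of at least 50% with the nuclear-stain viability signal not falling by more than 50%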;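 note: 0% = DMSO wells and 100% = triacsin C control wells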
697 NFkB inh: inhibitors of PMA/ionomycin-induced NF-kB reporter, 697 cells, primary screen, B-cell NF-kB inhibitor project, cell-based, luminescence, uHTS; inhibition, % at 4 µM; AID 435022, 2010; 330,000 tested, 0.33% active; 697 B-cell NF-kB luciferase reporter, 16 h; in the data active = inhibition above about 35%
aSyn 5UTR inh: MLPCN primary screen, SNCA 5' untranslated region | inhibition, % (tested at 7.5 µM) | AID 1813, 2009 | alpha-synuclein 5'UTR reporter, inhibitor activity | 300,000 tested, 0.82% active; in the data active = inhibition above about 60%;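 note: H4 neuroglioblastoma cells stably carrying SNCA 5'UTR luciferase fusion; 0% = DMSO wells and 100% = positive control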
APP transl inh: inhibitors of APP translation via 5'UTR reporter, primary screen, APP 5'UTR luciferase, SH-SY5Y cells. AID 1285, 2008. inhibition, % at 2 µM. SH-SY5Y APP 5'UTR-luciferase reporter, luminescence. 190,000 tested, 0.82% active;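 active = inhibition above a set limit, derived from the sample mean plus 3 SD, cut at about 45% in these data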
Jurkat NFkB inh: inhibitors of induced NF-kB luciferase reporter, primary screen, TCR NF-kB activation inhibitor project, cell-based, luminescence, uHTS. Jurkat, PMA/ionomycin-induced NF-kB luciferase reporter. inhibition, % at 4 µM. 330,000 tested, 0.53% active. AID 435003, 2010; in the data active = inhibition above about 50%
Lipid droplet: inhibitors of hepatocyte lipid droplet formation, primary screen, imaging, high-throughput imaging, BODIPY stain; AML12 mouse hepatocytes, oleate lipid droplets; inhibition, % at 6.5 µM; 240,000 tested, 0.4% active; AID 1656, 2009;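 active = lipid droplet intensity inhibited by at least 50%, with more than 500 cells counted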
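Test system: AML12 mouse liver cells; schedule: overnight exposure; technique: high-content imaging of BODIPY-stained droplets and DAPI nuclei; read-out: % inhibition of corrected integrated BODIPY droplet signal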
697 NFkB conf: PMA/ionomycin-induced NF-kB reporter inhibitors, 697 retest, confirmation, B-cell NF-kB inhibitor project, cell-based, luminescence, single concentration. shares compounds with 697 NFkB inh. 697 B-cell NF-kB luciferase, 16 h. inhibition, % at 4 µM. 2,000 tested, 35% active. AID 449746, 2010; in the data active = inhibition mostly above about 28%, no sharp cut-off; inactive = mostly below about 22%
Numbers without * were called inactive; i = inactive; ? = inconclusive; nt = no result shown.

SMILES	TAG inh	697 NFkB inh	aSyn 5UTR inh	APP transl inh	Jurkat NFkB inh	Lipid droplet	697 NFkB conf
CCOc1ccc(C(C)=O)cc1Cn1nc(C(=O)O)c2ccccc2c1=O	13	35*	22	5	4	nt	7
N#Cc1sc(=O)[nH]c1Cl	-6	42*	4	nt	17	nt	13
COc1ccc(CNC(=O)c2ccc(N3CCC4(CC3)CC(c3ccc(Cl)cc3)=NO4)c(NC(=O)c3ccccc3)c2)cc1	14	-5	28	nt	6	nt	nt
Cc1ccc(S(=O)(=O)N2CCN(C(=O)CN3CCN(c4ccc(O)cc4)CC3)CC2)cc1	-9	nt	nt	nt	nt	nt	nt
O=C(CN1CCN(Cc2ccccc2)CC1)Nc1ccc(Br)cc1	nt	8	3	nt	-14	1	nt
CC(C)(C)c1ccc(-n2ncc3c2CCCC3NC(=O)C2(C(N)=O)CC2)cc1 (stereo unspecified)	nt	43*	3	nt	46	-3	83*
Cc1cc(N2CCOCC2)n2ncc(-c3ccccc3)c2n1	nt	-318	54	-142	-149	28	-485
COCc1cccc(-c2csc(C(C)(NC(C)=O)c3ccccc3)n2)c1 (stereo unspecified)	-7	nt	nt	nt	nt	nt	nt
CC(C)C(c1nnnn1Cc1ccccc1)N(Cc1ccco1)Cc1cccs1 (stereo unspecified)	nt	35*	28	1	-3	nt	28*
Cc1[nH]c2ccccc2c1C(=O)CN1C(=O)NC2(CC(C)CC(C)(C)C2)C1=O (stereo unspecified)	nt	38*	?	1	16	8	49*
CCN(CC)CCCNc1nc2cc(OC)c(OC)cc2c2nc(-c3cccnc3)nn12	10	-34	-79	-1	-52	3	nt
O=C(Nc1ccc(OCc2ccccc2)cc1)c1cccnc1	nt	-34	-59	-13	14	11	nt
CN1C(=O)CSc2ccc(NC(=O)N3CCN(c4ccccc4)CC3)cc21	nt	36*	14	-23	-11	-2	31*
Cc1ccc(NS(=O)(=O)c2ccc(Br)s2)cc1S(=O)(=O)N1CCOCC1	13	46*	-9	-9	-9	-32	-8
CCN1C(=O)Nc2cccc3cccc1c23	28	37*	3	nt	-5	nt	36*
CCOC(=O)Cc1csc(NC(=S)NC(=O)c2ccc(Cl)cc2)n1	5	45*	3	-2	9	nt	76*
Cc1[nH]c2ccccc2c1/C=N/NC(=S)NCc1ccccc1	-5	-116	-4	7	-27	-1	nt
O=C(O)CC(NC(=O)C12CC3CC(CC(C3)C1)C2)c1ccc(OC2CCCC2)cc1 (stereo unspecified)	6	-36	-28	-14	-21	5	nt
COc1cc(C2C(N3C(=O)c4ccccc4C3=O)C(=O)N2c2cccc(C)c2)cc(OC)c1OC (stereo unspecified)	nt	nt	nt	-4	nt	1	nt
CC(=O)Nc1cccc(C(=O)OCC(=O)NNC(=O)c2ccc([N+](=O)[O-])cc2)c1	-14	3	-5	nt	18	nt	nt
Cc1ccc(-c2cc3onc(-c4ccccc4)c3c(=O)n2C)cc1	-15	-346	nt	nt	-100	nt	-385
COc1ccc(-c2oc3ccc(-c4ccc5c(c4)OCO5)cc3c2C#CC2(O)CCCCC2)cc1	-5	-24	7	nt	7	nt	nt
COc1ccc2nc(C)cc(Sc3nc4ccccc4s3)c2c1	nt	42*	5	nt	27	-4	38*
CCOC(=O)Cn1c(-c2nonc2NC(=O)c2ccccc2F)nc2ccccc21	-16	i	18	-5	-66	16	i
COc1ccc(OCC(=O)N2CCN(S(=O)(=O)c3ccc(Cl)cc3)CC2)cc1	nt	1	-7	nt	13	-1	nt
N#Cc1cnn2c1nc(N1CCOCC1)c1ccccc12	-8	36*	50	-2	-2	nt	18
N#CC1=C(N)Oc2cc(O)ccc2C1c1ccccc1 (stereo unspecified)	nt	-8	31	0	-4	-1	nt
CC(C)Oc1cc(O)c2c(=O)c(-c3ccc(O)cc3)coc2c1	2	-285	-138	-164	-33	3	-191

Source: PubChem BioAssay
